Reference: ChEMBL document CHEMBL1135994, “Potent, novel in vitro inhibitors of the Pseudomonas aeruginosa deacetylase LpxC” (J Med Chem, 2002)

Target: T1, UDP-3-O-acyl-N-acetylglucosamine deacetylase (Pseudomonas aeruginosa (strain ATCC 15692 / PAO1 / 1C / PRS 101 / LMG12228), UniProt P47205)
T1 sequence (P47205 whole entry): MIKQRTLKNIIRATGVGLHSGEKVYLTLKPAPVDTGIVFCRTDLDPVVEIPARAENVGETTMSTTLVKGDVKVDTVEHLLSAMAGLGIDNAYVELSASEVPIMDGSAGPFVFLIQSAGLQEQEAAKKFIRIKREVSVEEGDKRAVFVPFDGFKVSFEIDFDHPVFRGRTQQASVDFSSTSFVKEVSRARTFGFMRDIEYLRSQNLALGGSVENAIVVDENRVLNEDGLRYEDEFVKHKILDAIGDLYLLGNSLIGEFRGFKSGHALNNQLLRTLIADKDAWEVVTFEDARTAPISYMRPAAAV
Assay: Inhibition of Pseudomonas aeruginosa UDP-3-O-acyl-N-acetylglucosamine Deacetylase (LpxC) in vitro.
How it was run: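 Purified recombinant P. aeruginosa LpxC (IPTG-induced, zinc-reconstituted) at 2 nM incubated with 150 nM [3H-acetyl]-UDP-3-O-(R-3-hydroxydecanoyl)-GlcNAc for 90 min at room temperature (22 °C). Buffer is sodium phosphate pH 7.5 with 1 mg/mL BSA. Stopped with activated charcoal suspension. Released [3H]-acetate in the clarified supernatant counted by scintillation. 5 mM EDTA controls define nonspecific tritium release. IC50 determined.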

Row | Structure (SMILES) | IC50
1 | CN(C)c1ccc(C2=NC(C(=O)NO)CO2)cc1 (stereo not drawn) | 4.9 µM
2 | C=CCCOc1ccc(C(=O)NC(CO)C(=O)NO)cc1 (stereo not drawn) | 3.9 µM
3 | CCCCn1nc(C2=NC(C(=O)NO)CO2)c2ccccc21 (stereo not drawn) | 10 µM
4 | COc1c(F)cc(C2=NC(C(=O)NO)CO2)cc1Br (stereo not drawn) | 9 µM
5 | O=C(NO)C1COC(c2cc(F)cc(C(F)(F)F)c2)=N1 (stereo not drawn) | 25 µM
6 | CCCCc1ccc(C2=NC(C(=O)NO)CO2)cc1 (stereo not drawn) | 7.3 µM
7 | CC(=O)Nc1ccc(C2=NC(C(=O)NO)CO2)cc1 (stereo not drawn) | > 30 µM
8 | C=CCCOc1ccc(C2=NC(C(=O)NO)CS2)cc1 (stereo not drawn) | 58.7 µM
9 | O=C(NO)C1COC(c2ccc(I)cc2)=N1 (stereo not drawn) | 5.5 µM
10 | Cc1ccc(C2=NC(C(=O)NO)CO2)cc1 (stereo not drawn) | 20 µM
11 | Cc1ccc(C(=O)NC(CO)C(=O)NO)cc1 (stereo not drawn) | > 50 µM
12 | O=C(NO)C1COC(c2ccc(C(F)(F)F)nc2)=N1 (stereo not drawn) | 10 µM
13 | O=C(NO)C1COC(c2ccc(C(F)(F)F)cc2)=N1 (stereo not drawn) | 7.8 µM
14 | CCCc1cc(C2=NC(C(=O)NO)CO2)cc(OC(F)(F)F)c1OC (stereo not drawn) | 0.5 µM
15 | O=C(NO)C1CCOC(c2ccc(F)c(C(F)(F)F)c2)=N1 (stereo not drawn) | 21.2 µM
16 | Cc1cc(C2=NC(C(=O)NO)CO2)ccc1F (stereo not drawn) | 1.2 µM
17 | CCCc1cc(C(=O)NC(CO)C(=O)NO)cc(OC(F)(F)F)c1OC (stereo not drawn) | > 50 µM
18 | O=C(NO)C1COC(c2ccc(F)c(Br)c2)=N1 (stereo not drawn) | 4.9 µM
19 | O=C(NO)C1COC(c2ccc(OCc3ccccc3C(F)(F)F)c(F)c2)=N1 (stereo not drawn) | 9.6 µM
20 | Cc1c(C2=NC(C(=O)NO)CO2)cnn1-c1ccccc1 (stereo not drawn) | > 30 µM
21 | C=CCOc1ccc(C2=NC(C(=O)NO)CO2)cc1F (stereo not drawn) | 1.4 µM

Row | Structure (SMILES) | IC50
22 | CCCCn1nc2ccccc2c1C1=NC(C(=O)NO)CO1 (stereo not drawn) | 12 µM
23 | O=C(NO)C1COC(c2ccccc2OC(F)(F)F)=N1 (stereo not drawn) | > 10 µM
24 | O=C(NO)C1COC(c2ccc([N+](=O)[O-])cc2)=N1 (stereo not drawn) | 5.4 µM
25 | CCCc1ccc(-c2ccc(C3=NC(C(=O)NO)CO3)cc2)cc1 (stereo not drawn) | 0.28 µM
26 | O=C(NO)C1COC(c2ccc(OC(F)(F)F)cc2)=N1 (stereo not drawn) | 5 µM
27 | O=C(NO)C1COC(c2ccc(F)c(C(F)(F)F)c2)=N1 (stereo not drawn) | 1.3 µM
28 | C=CCOc1ccc(C2=NC(C(=O)NO)CO2)cc1OC(F)(F)F (stereo not drawn) | 0.12 µM
29 | C=CCOc1ccc(C2=NC(C(=O)NO)CO2)cc1C(F)(F)F (stereo not drawn) | 2.2 µM
30 | O=C(NO)C1COC(c2ccc(OC(F)(F)F)c(Cl)c2)=N1 (stereo not drawn) | 30 µM
31 | O=C(NO)C1CCOC(c2cc3cc(F)ccc3[nH]2)=N1 (stereo not drawn) | 31.2 µM
32 | Cc1ccc(C2=NC(C(=O)NO)CS2)cc1 (stereo not drawn) | 38.5 µM
33 | CCCc1cc(C2=NC(C(=O)NO)CO2)ccc1F (stereo not drawn) | 0.96 µM
34 | O=C(NC(CO)C(=O)NO)c1ccc(F)cc1 (stereo not drawn) | > 50 µM
35 | O=C(NO)C1COC(c2cc3cc(F)ccc3[nH]2)=N1 (stereo not drawn) | 1.6 µM
36 | C=CCCOc1ccc(C2=NC(C(=O)NO)CO2)cc1OC(F)(F)F (stereo not drawn) | 0.35 µM
37 | CC(C)=CCOc1ccc(C2=NC(C(=O)NO)CO2)cc1OC(F)(F)F (stereo not drawn) | 0.19 µM
38 | O=C(NO)C1CSC(c2ccc(OC(F)(F)F)cc2)=N1 (stereo not drawn) | 21.7 µM
39 | O=C(NO)C1COC(c2ccc(F)cc2)=N1 (stereo not drawn) | 6 µM
40 | O=C(NO)C1COC(c2ccc(OCc3cccc(C(F)(F)F)c3)c(F)c2)=N1 (stereo not drawn) | 0.84 µM
41 | COc1ccc(C2=NC(C(=O)NO)CO2)cc1OC(F)(F)F (stereo not drawn) | 0.16 µM
42 | O=C(NO)C1COC(c2[nH]c3ccc(F)cc3c2Cl)=N1 (stereo not drawn) | 0.3 µM

Row | Structure (SMILES) | IC50
43 | O=C(NO)C1CSC(c2ccc(F)cc2)=N1 (stereo not drawn) | 62.5 µM
44 | CCCc1cc(C2=NC(C(=O)NO)CS2)cc(OC(F)(F)F)c1OC (stereo not drawn) | 17.8 µM
45 | C=CCCOc1ccc(C2=NC(C(=O)NO)CO2)cc1 (stereo not drawn) | 5.6 µM
46 | O=C(NO)C1COC(c2ccc(Br)cc2)=N1 (stereo not drawn) | 2.7 µM
47 | Cc1c(C2=NC(C(=O)NO)CS2)cnn1-c1ccccc1 (stereo not drawn) | > 60 µM
48 | CCOc1cc(C(=O)NC(CO)C(=O)NO)ccc1F (stereo not drawn) | 46 µM
49 | O=C(NO)C1COC(c2cccc(C(F)(F)F)c2)=N1 (stereo not drawn) | 2.5 µM
50 | O=C(NO)C1COC(c2[nH]nc3ccccc23)=N1 (stereo not drawn) | 5.5 µM
51 | C=CCOc1ccc(C(=O)NC(CO)C(=O)NO)cc1OC(F)(F)F (stereo not drawn) | 7.5 µM
52 | CC(=O)c1ccc(C2=NC(C(=O)NO)CO2)cc1 (stereo not drawn) | 18 µM
53 | Cc1ccc(C2=NC(C(=O)NO)CCO2)cc1 (stereo not drawn) | > 50 µM
54 | O=C(NO)C1COC(c2ccc(COc3cccc([N+](=O)[O-])c3)cc2)=N1 (stereo not drawn) | 0.56 µM
55 | O=C(NO)C1COC(c2cccc(OC(F)(F)F)c2)=N1 (stereo not drawn) | 6 µM
56 | O=C(NO)C1COC(c2ccc(OCc3cccc([N+](=O)[O-])c3)cc2)=N1 (stereo not drawn) | 1 µM
57 | CCOc1cc(C2=NC(C(=O)NO)CO2)ccc1F (stereo not drawn) | 1 µM
58 | O=C(NO)C1COC(c2ccc(O)cc2)=N1 (stereo not drawn) | > 30 µM
59 | O=C(NC(CO)C(=O)NO)c1n[nH]c2ccccc12 (stereo not drawn) | 13 µM
60 | O=C(NO)C1COC(c2ccc(OCc3cccc(F)c3)c(OC(F)(F)F)c2)=N1 (stereo not drawn) | 0.25 µM
61 | O=C(NO)C1COC(c2cnn(-c3ccccc3)c2C(F)(F)F)=N1 (stereo not drawn) | > 30 µM
62 | C=CCc1c(C)c(C2=NC(C(=O)NO)CO2)cc(F)c1OC (stereo not drawn) | 3.3 µM
63 | CCCCCCCOc1ccc(C2=NC(C(=O)NO)CO2)cc1 (stereo not drawn) | > 30 µM
